Laboratory results reported in ChEMBL document CHEMBL4130549, “Synthesis and bioactivities study of new antibacterial peptide mimics: The dialkyl cationic amphiphiles” (Eur J Med Chem, 2018).
Activity calls are given as the source filed them. No cut-off for these calls is given here.

Key:
Klebsiella pneumoniae [1] = assay: Antibacterial activity against carbapenemase-producing Klebsiella pneumoniae isolate K8 after 16 to 20 hrs by broth microdilution method; type: functional
Outline: (§1)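 Broth microdilution per CLSI in cation-adjusted Mueller-Hinton broth; 4-6 h cultures (~10⁸ CFU/mL) diluted to ~10⁶ CFU/mL and mixed 1:1 with twofold dilutions of water-dissolved compound (256 to 0.5 µg/mL). Incubated 16-20 h at 37 °C; MIC read visually. Each concentration run in duplicate, whole experiment repeated at least twice. MRSA, KPC and NDM-1 strains were clinical isolates.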

Staphylococcus aureus [2] = assay: Antibacterial activity against methicillin-resistant Staphylococcus aureus isolate M5 after 16 to 20 hrs by broth microdilution method; type: functional
Outline: (§2)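 CLSI broth microdilution in cation-adjusted Mueller-Hinton broth. A 4-6 h culture was diluted to about 10⁶ CFU/mL and mixed 1:1 with twofold compound dilutions (256–0.5 µg/mL before mixing) prepared from aqueous stocks. Plates were incubated at 37 °C for 16-20 h. Each concentration was tested in duplicate, and the experiment was repeated at least twice.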

Staphylococcus aureus [3] = assay: Antibacterial activity against methicillin-resistant Staphylococcus aureus isolate M7 after 16 to 20 hrs by broth microdilution method; type: functional; outline: as §2
Klebsiella pneumoniae [4] = assay: Antibacterial activity against carbapenemase-producing Klebsiella pneumoniae isolate K5 after 16 to 20 hrs by broth microdilution method; type: functional; outline: as §1
Enterobacteriaceae [5] = assay: Antibacterial activity against NDM-1-producing Enterobacteriaceae isolate N10 after 16 to 20 hrs by broth microdilution method; type: functional; outline: as §1
Enterobacteriaceae [6] = assay: Antibacterial activity against NDM-1-producing Enterobacteriaceae isolate N4 after 16 to 20 hrs by broth microdilution method; type: functional; outline: as §1
Staphylococcus aureus [7] = assay: Antibacterial activity against methicillin-resistant Staphylococcus aureus isolate M6 after 16 to 20 hrs by broth microdilution method; type: functional; outline: as §2
Klebsiella pneumoniae [8] = assay: Antibacterial activity against carbapenemase-producing Klebsiella pneumoniae isolate K7 after 16 to 20 hrs by broth microdilution method; type: functional; outline: as §1
Klebsiella pneumoniae [9] = assay: Antibacterial activity against carbapenemase-producing Klebsiella pneumoniae isolate K3 after 16 to 20 hrs by broth microdilution method; type: functional; outline: as §1
Staphylococcus aureus [10] = assay: Antibacterial activity against methicillin-resistant Staphylococcus aureus isolate M1 after 16 to 20 hrs by broth microdilution method; type: functional; outline: as §2
Enterobacteriaceae [11] = assay: Antibacterial activity against NDM-1-producing Enterobacteriaceae isolate N9 after 16 to 20 hrs by broth microdilution method; type: functional; outline: as §1
Enterobacteriaceae [12] = assay: Antibacterial activity against NDM-1-producing Enterobacteriaceae isolate N1 after 16 to 20 hrs by broth microdilution method; type: functional; outline: as §1
Klebsiella pneumoniae [13] = assay: Antibacterial activity against carbapenemase-producing Klebsiella pneumoniae after 16 to 20 hrs by broth microdilution method; type: functional; outline: as §1
Staphylococcus aureus [14] = assay: Antibacterial activity against Staphylococcus aureus ATCC 29213 after 16 to 20 hrs by broth microdilution method; type: functional; outline: as §2
Klebsiella pneumoniae [15] = assay: Antibacterial activity against carbapenemase-producing Klebsiella pneumoniae isolate K9 after 16 to 20 hrs by broth microdilution method; type: functional; outline: as §1
Escherichia coli [16] = assay: Induction of cytoplasmic membrane depolarization in Escherichia coli ATCC 25922 at 20 ug/ml measured every 2 mins for 12 mins by diSC35 staining based fluorescence assay; type: functional, organism-based
Outline: (§3)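 Mid-log cells (4–6 h) pelleted, washed and resuspended (~10^8 CFU/mL) in PBS for S. aureus, or in 5 mM HEPES, 5 mM glucose and 100 mM KCl (1:1:1) for E. coli. Preloaded with diSC35 (10 µM, 50 µL), 30 min for S. aureus and 40 min plus EDTA (200 µM, 50 µL) for E. coli. Baseline read 8 min (ex 622/em 670 nm), then compound added to 20 µg/mL final and read every 2 min for 12 min. Water control.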

Enterobacteriaceae [17] = assay: Antibacterial activity against NDM-1-producing Enterobacteriaceae after 16 to 20 hrs by broth microdilution method; type: functional; outline: as §1
[18] = Hemolytic activity in sheep RBC after 1 hr; type: ADME, cell-based, Ovis aries, Erythrocyte; settings: sheep red blood cells (erythrocytes)
Outline: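 Sheep RBCs suspended at 5% in PBS; 150 µL added to 50 µL compound dilutions (5120 to 10 µg/mL series). Incubated 1 h at 37 °C, then centrifuged; supernatant absorbance read at 540 nm. Lysis (%) = (A−A0)/(Atotal−A0)×100, with untreated 5% RBC as A0 and 0.1% Triton X-100 as total.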

Staphylococcus aureus [19] = assay: Antibacterial activity against methicillin-resistant Staphylococcus aureus isolate M3 after 16 to 20 hrs by broth microdilution method; type: functional; outline: as §2
Staphylococcus aureus [20] = assay: Induction of cytoplasmic membrane depolarization in Staphylococcus aureus ATCC 29213 at 20 ug/ml measured every 2 mins for 12 mins by diSC35 staining based fluorescence assay; type: functional, organism-based; outline: as §3
Enterobacteriaceae [21] = assay: Antibacterial activity against NDM-1-producing Enterobacteriaceae isolate N5 after 16 to 20 hrs by broth microdilution method; type: functional; outline: as §1
Staphylococcus aureus [22] = assay: Antibacterial activity against methicillin-resistant Staphylococcus aureus isolate M8 after 16 to 20 hrs by broth microdilution method; type: functional; outline: as §2
Klebsiella pneumoniae [23] = assay: Antibacterial activity against carbapenemase-producing Klebsiella pneumoniae isolate K10 after 16 to 20 hrs by broth microdilution method; type: functional; outline: as §1
Escherichia coli [24] = assay: Antibacterial activity against Escherichia coli ATCC 25922 after 16 to 20 hrs by broth microdilution method; type: functional; outline: as §1
Enterobacteriaceae [25] = assay: Antibacterial activity against NDM-1-producing Enterobacteriaceae isolate N8 after 16 to 20 hrs by broth microdilution method; type: functional; outline: as §1
Klebsiella pneumoniae [26] = assay: Antibacterial activity against carbapenemase-producing Klebsiella pneumoniae isolate K6 after 16 to 20 hrs by broth microdilution method; type: functional; outline: as §1
Enterobacteriaceae [27] = assay: Antibacterial activity against NDM-1-producing Enterobacteriaceae isolate N2 after 16 to 20 hrs by broth microdilution method; type: functional; outline: as §1
Enterococcus faecalis = assay: Antibacterial activity against Enterococcus faecalis after 16 to 20 hrs by broth microdilution method; type: functional; outline: as §1
Staphylococcus aureus [28] = assay: Antibacterial activity against methicillin-resistant Staphylococcus aureus after 16 to 20 hrs by broth microdilution method; type: functional; outline: as §2
Staphylococcus aureus [29] = assay: Antibacterial activity against methicillin-resistant Staphylococcus aureus isolate M4 after 16 to 20 hrs by broth microdilution method; type: functional; outline: as §2
Enterobacteriaceae [30] = assay: Antibacterial activity against NDM-1-producing Enterobacteriaceae isolate N3 after 16 to 20 hrs by broth microdilution method; type: functional; outline: as §1
Klebsiella pneumoniae [31] = assay: Antibacterial activity against carbapenemase-producing Klebsiella pneumoniae isolate K2 after 16 to 20 hrs by broth microdilution method; type: functional; outline: as §1
Staphylococcus aureus [32] = assay: Antibacterial activity against methicillin-resistant Staphylococcus aureus isolate M9 after 16 to 20 hrs by broth microdilution method; type: functional; outline: as §2
Escherichia coli [33] = assay: Induction of outer membrane permeabilization in Escherichia coli ATCC 25922 at 20 ug/ml measured every 2 mins for 12 mins by NPN staining based fluorescence assay; type: functional, organism-based
Outline: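 Mid-log E. coli (~10^8 CFU/mL) in black plates pre-incubated about 40 min with NPN (10 µM, 50 µL). Baseline read 8 min (ex 350/em 420 nm), then compound added to 20 µg/mL final and fluorescence followed every 2 min for 12 min. Water-treated control.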

Staphylococcus aureus [34] = assay: Antibacterial activity against methicillin-resistant Staphylococcus aureus isolate M2 after 16 to 20 hrs by broth microdilution method; type: functional; outline: as §2
Salmonella enterica = assay: Antibacterial activity against Salmonella enterica after 16 to 20 hrs by broth microdilution method; type: functional; outline: as §1
Klebsiella pneumoniae [35] = assay: Antibacterial activity against carbapenemase-producing Klebsiella pneumoniae isolate K1 after 16 to 20 hrs by broth microdilution method; type: functional; outline: as §1
Enterobacteriaceae [36] = assay: Antibacterial activity against NDM-1-producing Enterobacteriaceae isolate N7 after 16 to 20 hrs by broth microdilution method; type: functional; outline: as §1
Staphylococcus aureus [37] = assay: Induction of inner membrane permeabilization in Staphylococcus aureus ATCC 29213 at 20 ug/ml measured every 2 mins for 12 mins by propidium iodide staining based fluorescence assay; type: functional, organism-based
Outline: (§4)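 Mid-log cells (~10^8 CFU/mL) pre-incubated with propidium iodide (10 µM, 50 µL), 30 min for S. aureus and 40 min for E. coli. Fluorescence (ex 535/em 617 nm) read for 8 min, then compound added to 20 µg/mL final and monitored every 2 min for 12 min. Water-treated control.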

Staphylococcus aureus [38] = assay: Antibacterial activity against methicillin-resistant Staphylococcus aureus isolate M10 after 16 to 20 hrs by broth microdilution method; type: functional; outline: as §2
Escherichia coli [39] = assay: Induction of inner membrane permeabilization in Escherichia coli ATCC 25922 at 20 ug/ml measured every 2 mins for 12 mins by propidium iodide staining based fluorescence assay; type: functional, organism-based; outline: as §4
Enterobacteriaceae [40] = assay: Antibacterial activity against NDM-1-producing Enterobacteriaceae isolate N6 after 16 to 20 hrs by broth microdilution method; type: functional; outline: as §1
Klebsiella pneumoniae [41] = assay: Antibacterial activity against carbapenemase-producing Klebsiella pneumoniae isolate K4 after 16 to 20 hrs by broth microdilution method; type: functional; outline: as §1

CCCCCCCN(CCCCCCC)C(=O)[C@@H](N)CCCCN.Cl.Cl
MIC (Klebsiella pneumoniae [1]): 16 µg/mL | MIC (Staphylococcus aureus [2]): 8 µg/mL | MIC (Staphylococcus aureus [3]): 4 µg/mL | MIC (Klebsiella pneumoniae [4]): 16 µg/mL | MIC (Enterobacteriaceae [5]): 16 µg/mL | MIC (Enterobacteriaceae [6]): 32 µg/mL | MIC (Staphylococcus aureus [7]): 4 µg/mL | MIC (Klebsiella pneumoniae [8]): 16 µg/mL | MIC (Klebsiella pneumoniae [9]): 16 µg/mL | MIC (Staphylococcus aureus [10]): 8 µg/mL | MIC (Enterobacteriaceae [11]): 16 µg/mL | MIC (Enterobacteriaceae [12]): 32 µg/mL | MIC (Klebsiella pneumoniae [13]): 16 µg/mL | MIC (Staphylococcus aureus [14]): 8 µg/mL | MIC (Klebsiella pneumoniae [15]): 16 µg/mL | Activity (Escherichia coli [16]): Active | MIC (Enterobacteriaceae [17]): 16 µg/mL | HC50 at 1 h [18]: 434 µg/mL | MIC (Staphylococcus aureus [19]): 16 µg/mL | Activity (Staphylococcus aureus [20]): Active | MIC (Enterobacteriaceae [21]): 16 µg/mL | MIC (Staphylococcus aureus [22]): 8 µg/mL | MIC (Klebsiella pneumoniae [23]): 16 µg/mL | MIC (Escherichia coli [24]): 8 µg/mL | MIC (Enterobacteriaceae [25]): 32 µg/mL | MIC (Klebsiella pneumoniae [26]): 16 µg/mL | MIC (Enterobacteriaceae [27]): 32 µg/mL | MIC (Enterococcus faecalis): 8 µg/mL | MIC (Staphylococcus aureus [28]): 4 µg/mL | MIC (Staphylococcus aureus [29]): 16 µg/mL | MIC (Enterobacteriaceae [30]): 32 µg/mL | MIC (Klebsiella pneumoniae [31]): 16 µg/mL | MIC (Staphylococcus aureus [32]): 4 µg/mL | Activity (Escherichia coli [33]): Active | MIC (Staphylococcus aureus [34]): 16 µg/mL | MIC (Salmonella enterica): 16 µg/mL | MIC (Klebsiella pneumoniae [35]): 16 µg/mL | MIC (Enterobacteriaceae [36]): 32 µg/mL | Activity (Staphylococcus aureus [37]): Active | MIC (Staphylococcus aureus [38]): 4 µg/mL | Activity (Escherichia coli [39]): Active | MIC (Enterobacteriaceae [40]): 16 µg/mL | MIC (Klebsiella pneumoniae [41]): 16 µg/mL

CCCCCCCCCCCN(CCCCCCCCCCC)C(=O)[C@@H](N)CCCCN.Cl.Cl
MIC (Klebsiella pneumoniae [1]): 8 µg/mL | MIC (Staphylococcus aureus [2]): 4 µg/mL | MIC (Staphylococcus aureus [3]): 4 µg/mL | MIC (Klebsiella pneumoniae [4]): 32 µg/mL | MIC (Enterobacteriaceae [5]): 32 µg/mL | MIC (Enterobacteriaceae [6]): 32 µg/mL | MIC (Staphylococcus aureus [7]): 4 µg/mL | MIC (Klebsiella pneumoniae [8]): 32 µg/mL | MIC (Klebsiella pneumoniae [9]): 16 µg/mL | MIC (Staphylococcus aureus [10]): 2 µg/mL | MIC (Enterobacteriaceae [11]): 32 µg/mL | MIC (Enterobacteriaceae [12]): 32 µg/mL | MIC (Klebsiella pneumoniae [13]): 8 µg/mL | MIC (Staphylococcus aureus [14]): 4 µg/mL | MIC (Klebsiella pneumoniae [15]): 32 µg/mL | Activity (Escherichia coli [16]): Active | MIC (Enterobacteriaceae [17]): 32 µg/mL | HC50 at 1 h [18]: 89 µg/mL | MIC (Staphylococcus aureus [19]): 2 µg/mL | Activity (Staphylococcus aureus [20]): Active | MIC (Enterobacteriaceae [21]): 32 µg/mL | MIC (Staphylococcus aureus [22]): 4 µg/mL | MIC (Klebsiella pneumoniae [23]): 32 µg/mL | MIC (Escherichia coli [24]): 16 µg/mL | MIC (Enterobacteriaceae [25]): 16 µg/mL | MIC (Klebsiella pneumoniae [26]): 32 µg/mL | MIC (Enterobacteriaceae [27]): 32 µg/mL | MIC (Enterococcus faecalis): 2 µg/mL | MIC (Staphylococcus aureus [28]): 4 µg/mL | MIC (Staphylococcus aureus [29]): 2 µg/mL | MIC (Enterobacteriaceae [30]): 32 µg/mL | MIC (Klebsiella pneumoniae [31]): 16 µg/mL | MIC (Staphylococcus aureus [32]): 4 µg/mL | Activity (Escherichia coli [33]): Active | MIC (Staphylococcus aureus [34]): 1 µg/mL | MIC (Salmonella enterica): 8 µg/mL | MIC (Klebsiella pneumoniae [35]): 32 µg/mL | MIC (Enterobacteriaceae [36]): 16 µg/mL | Activity (Staphylococcus aureus [37]): Active | MIC (Staphylococcus aureus [38]): 4 µg/mL | Activity (Escherichia coli [39]): Active | MIC (Enterobacteriaceae [40]): 32 µg/mL | MIC (Klebsiella pneumoniae [41]): 8 µg/mL
